In BindingDB's records for doi:10.1021/acs.jmedchem.7b00924 (University of Copenhagen, 2017) one finds IC50 data, which are given here for one molecule.

For this test, the target named is T1, Sodium- and chloride-dependent betaine transporter (Mus musculus, UniProt P31651).
T1 sequence (P31651 whole entry): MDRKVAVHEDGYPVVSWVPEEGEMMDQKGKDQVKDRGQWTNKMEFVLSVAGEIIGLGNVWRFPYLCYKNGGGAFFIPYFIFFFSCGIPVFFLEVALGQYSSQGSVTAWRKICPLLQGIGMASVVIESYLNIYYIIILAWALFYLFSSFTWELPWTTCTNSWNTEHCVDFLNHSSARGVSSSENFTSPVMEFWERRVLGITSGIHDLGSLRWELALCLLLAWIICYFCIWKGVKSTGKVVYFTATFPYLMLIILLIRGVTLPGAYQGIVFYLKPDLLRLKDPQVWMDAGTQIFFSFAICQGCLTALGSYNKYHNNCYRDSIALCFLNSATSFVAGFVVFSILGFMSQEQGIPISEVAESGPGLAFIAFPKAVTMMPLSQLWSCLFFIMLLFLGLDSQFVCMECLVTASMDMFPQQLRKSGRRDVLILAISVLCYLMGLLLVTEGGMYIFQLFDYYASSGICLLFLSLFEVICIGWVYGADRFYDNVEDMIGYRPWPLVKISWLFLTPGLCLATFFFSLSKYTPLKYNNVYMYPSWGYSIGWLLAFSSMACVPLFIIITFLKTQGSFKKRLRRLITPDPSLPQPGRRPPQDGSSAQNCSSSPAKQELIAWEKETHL
Put plainly: Inhibition of mouse BGT1 expressed in HEK293 cells assessed as reduction in [3H]GABA uptake after 3 mins by scintillation counting method. The method in brief:
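HEK293 lines stably expressing a single mouse GAT subtype, kept under blasticidin-S (5 µg/mL) selection. Cells were assayed about 24 h after plating with 30 nM [3H]GABA plus varying compound concentrations for 3 min at 37 °C in HBSS buffered with 20 mM HEPES (1 mM CaCl2, 1 mM MgCl2, pH 7.4). Cells were washed ice-cold and radioactivity counted. IC50 came from sigmoidal variable-slope fits.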

pIC50: −log10 of the molar value.

Take `O=C(NC1CCN(Cc2cccc(OC(F)(F)F)c2)CC1)c1ccc(Cl)cc1Cl`: the negative logarithm of the IC50 (pIC50) is 3.90.
